Test results: ChEMBL document CHEMBL1255504, “Functional profiling of p53-binding sites in Hdm2 and Hdmx using a genetic selection system” (Bioorg Med Chem, 2010)
Calls of active or inactive are those of the source. The rule behind the calls is not given here. Where a SMILES comes first, the peptide text is derived from it. The star is where a group is joined. Isobutyryl = CC(C)C(=O)*; Piperidide = C1CCN(*)CC1; Cbz = O=C(OCc1ccccc1)*; PhAc = O=C(Cc1ccccc1)*; Boc = CC(C)(C)OC(=O)*; NHBn = c1ccc(CN*)cc1; Piv = CC(C)(C)C(=O)*; NHtBu = CC(C)(C)N*

Experiments:
[1] = target: T1, E3 ubiquitin-protein ligase Mdm2 (Homo sapiens, UniProt Q00987); experiment: Inhibition of GST-tagged p53 binding to Hdm2 by ELISA
[2] = Solubility of the compound; type: physicochemical
[3] = target: T2, Protein Mdm4 (Homo sapiens) (UniProt O15151); experiment: Inhibition of GST-tagged MDMX expressed in Escherichia coli harboring integrated p53-MDMX protein assessed as blockade of enzyme-p53 interaction by beta-galactosidase assay; set-up: concentration or dose not given beside the values; conditions: concentration not given here
T2 sequence (whole entry): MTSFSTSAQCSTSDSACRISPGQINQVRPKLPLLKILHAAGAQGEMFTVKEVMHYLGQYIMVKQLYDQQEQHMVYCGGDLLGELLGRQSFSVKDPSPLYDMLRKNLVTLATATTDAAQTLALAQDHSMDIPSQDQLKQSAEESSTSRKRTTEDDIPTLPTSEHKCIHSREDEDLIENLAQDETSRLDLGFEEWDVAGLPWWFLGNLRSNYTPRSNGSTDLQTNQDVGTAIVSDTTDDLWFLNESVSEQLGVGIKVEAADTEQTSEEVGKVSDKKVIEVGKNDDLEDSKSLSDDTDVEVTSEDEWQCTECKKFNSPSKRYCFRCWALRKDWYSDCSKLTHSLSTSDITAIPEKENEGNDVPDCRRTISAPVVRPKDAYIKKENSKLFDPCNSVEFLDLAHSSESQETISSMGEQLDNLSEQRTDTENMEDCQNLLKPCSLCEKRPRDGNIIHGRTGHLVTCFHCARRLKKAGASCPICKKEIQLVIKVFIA
Method in brief: (§1)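 E. coli reporter strain SNS126 (HIS3-KanR-lacZ) carrying chromosomally integrated DBD-fusion repressor halves (Hdm2–p53 or Hdmx–p53), transformed with SICLOPPS cyclic-peptide constructs and tested in both native and opposite strains. Cells grown on solid LB with 32 µM IPTG plus 9.7 µM L-arabinose; β-galactosidase measured by ONPG hydrolysis. % derepression = percent β-galactosidase enhancement relative to unrepressed (DBD-only) control.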

[4] = target: T2, Protein Mdm4 (Homo sapiens); experiment: Inhibition of GST-tagged MDMX expressed in Escherichia coli harboring integrated p53-Hmd2 protein assessed as enzyme-p53 interaction by beta-galactosidase assay; set-up: concentration or dose not given beside the values; conditions: concentration not given here; method in brief: as §1
[5] = target: T2, Protein Mdm4 (Homo sapiens); experiment: Inhibition of GST-tagged MDMX expressed in Escherichia coli harboring integrated p53-Hmd2 protein assessed as blockade of enzyme-p53 interaction by beta-galactosidase assay; conditions: concentration not given here; method in brief: as §1
[6] = target: T2, Protein Mdm4 (Homo sapiens); experiment: Inhibition of GST-tagged MDMX expressed in Escherichia coli harboring integrated p53-MDMX protein assessed as enhancement of enzyme-p53 interaction by beta-galactosidase assay; set-up: concentration or dose not given beside the values; conditions: concentration not given here; method in brief: as §1
[7] = target: T2, Protein Mdm4 (Homo sapiens); experiment: Inhibition of GST-tagged MDMX expressed in Escherichia coli harboring integrated p53-Hmd2 protein assessed as enhancement of enzyme-p53 interaction by beta-galactosidase assay; set-up: concentration or dose not given beside the values; conditions: concentration not given here; method in brief: as §1
[8] = target: T2, Protein Mdm4 (Homo sapiens); experiment: Inhibition of GST-tagged MDMX expressed in Escherichia coli harboring integrated p53-MDMX protein assessed as enzyme-p53 interaction by beta-galactosidase assay; set-up: concentration or dose not given beside the values; conditions: concentration not given here; method in brief: as §1
[9] = target: T1, E3 ubiquitin-protein ligase Mdm2; experiment: Inhibition of GST-tagged Hdm2 expressed in Escherichia coli harboring integrated p53-MDMX protein assessed as blockade of enzyme-p53 interaction by beta-galactosidase assay; conditions: concentration not given here; method in brief: as §1
Target sequence in this assay (Q00987 whole entry, looked up): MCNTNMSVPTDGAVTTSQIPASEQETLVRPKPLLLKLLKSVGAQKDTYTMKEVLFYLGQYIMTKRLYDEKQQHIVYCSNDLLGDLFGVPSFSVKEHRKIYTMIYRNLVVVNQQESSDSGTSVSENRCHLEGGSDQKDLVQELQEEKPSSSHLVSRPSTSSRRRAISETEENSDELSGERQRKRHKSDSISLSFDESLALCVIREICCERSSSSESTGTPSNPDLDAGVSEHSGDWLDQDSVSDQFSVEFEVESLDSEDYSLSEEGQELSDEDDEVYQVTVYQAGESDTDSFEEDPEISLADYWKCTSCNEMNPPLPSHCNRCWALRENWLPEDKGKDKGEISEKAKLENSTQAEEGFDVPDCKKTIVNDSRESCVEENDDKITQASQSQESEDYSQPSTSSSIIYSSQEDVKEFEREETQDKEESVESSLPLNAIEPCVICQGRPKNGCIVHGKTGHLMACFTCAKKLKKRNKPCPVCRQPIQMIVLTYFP

[10] = target: T1, E3 ubiquitin-protein ligase Mdm2; experiment: Inhibition of GST-tagged Hdm2 expressed in Escherichia coli harboring integrated p53-Hmd2 protein assessed as blockade of enzyme-p53 interaction by beta-galactosidase assay; conditions: concentration not given here; method in brief: as §1
Target sequence in this assay (Q00987 whole entry, looked up): as above

[11] = target: T1, E3 ubiquitin-protein ligase Mdm2; experiment: Inhibition of GST-tagged Hdm2 expressed in Escherichia coli harboring integrated p53-MDMX protein assessed as enhancement of enzyme-p53 interaction by beta-galactosidase assay; conditions: concentration not given here; method in brief: as §1
Target sequence in this assay (Q00987 whole entry, looked up): as above

[12] = target: T1, E3 ubiquitin-protein ligase Mdm2; experiment: Inhibition of GST-tagged Hdm2 expressed in Escherichia coli harboring integrated p53-MDMX protein assessed as enzyme-p53 interaction by beta-galactosidase assay; conditions: concentration not given here; method in brief: as §1
Target sequence in this assay (Q00987 whole entry, looked up): as above

[13] = target: T1, E3 ubiquitin-protein ligase Mdm2; experiment: Inhibition of GST-tagged Hdm2 expressed in Escherichia coli harboring integrated p53-Hmd2 protein assessed as enhancement of enzyme-p53 interaction by beta-galactosidase assay; conditions: concentration not given here; method in brief: as §1
Target sequence in this assay (Q00987 whole entry, looked up): as above

[14] = target: T1, E3 ubiquitin-protein ligase Mdm2; experiment: Inhibition of GST-tagged Hdm2 expressed in Escherichia coli harboring integrated p53-Hmd2 protein assessed as enzyme-p53 interaction by beta-galactosidase assay; conditions: concentration not given here; method in brief: as §1
Target sequence in this assay (Q00987 whole entry, looked up): as above

CC(C)(C)OC(=O)N[C@@H](CCCNC(=N)N)C(=O)N[C@@H](Cc1c[nH]c2ccccc12)C(=O)N[C@@H](Cc1ccccc1)C(=O)N1CCCCC1
inhibition [1]: inactive

CC(C)COC(=O)N[C@@H](CCCNC(=N)N)C(=O)N[C@@H](Cc1c[nH]c2ccccc12)C(=O)N[C@@H](Cc1ccccc1)C(=O)NC(C)(C)C
inhibition [1]: inactive

CC(C)COC(=O)N[C@@H](CCCNC(=N)N)C(=O)N[C@@H](Cc1c[nH]c2ccccc12)C(=O)N[C@@H](Cc1ccccc1)C(=O)NCc1ccccc1
inhibition [1]: inactive

CC(C)(C)OC(=O)N[C@@H](CCCNC(=N)N)C(=O)N[C@@H](Cc1c[nH]c2ccccc12)C(=O)N[C@@H](Cc1ccccc1)C(=O)NCc1ccccc1 (Boc-Arg-Trp-Phe-NHBn)
inhibition [1]: inactive

CC(C)(C)NC(=O)[C@H](Cc1ccccc1)NC(=O)[C@H](Cc1c[nH]c2ccccc12)NC(=O)[C@H](CCCNC(=N)N)NC(=O)OC(C)(C)C (Boc-Arg-Trp-Phe-NHtBu)
inhibition [1]: inactive

CC(C)[C@H](NC(=O)[C@H](Cc1ccc(O)cc1)NC(=O)[C@H](Cc1ccc(O)cc1)NC(=O)[C@H](Cc1ccccc1)NC(=O)OC(C)(C)C)C(=O)N1CCCCC1 (Boc-FYYV-Piperidide)
solubility [2]: Insoluble

CC[C@H](C)[C@H](NC(=O)OC(C)(C)C)C(=O)N[C@@H](Cc1ccccc1)C(=O)N[C@@H](Cc1ccc(O)cc1)C(=O)N[C@@H](Cc1ccc(O)cc1)C(=O)N[C@H](C(=O)N1CCCCC1)C(C)C (Boc-IFYYV-Piperidide)
solubility [2]: Insoluble

N=C(N)NCCC[C@H](NC(=O)OCc1ccccc1)C(=O)N[C@@H](Cc1c[nH]c2ccccc12)C(=O)N[C@@H](Cc1ccccc1)C(=O)NCc1ccccc1 (Cbz-Arg-Trp-Phe-NHBn)
inhibition [1]: inactive

N=C(N)NCCC[C@H](NC(=O)OCc1ccccc1)C(=O)N[C@@H](Cc1c[nH]c2ccccc12)C(=O)N[C@@H](Cc1ccccc1)C(=O)N1CCCCC1 (Cbz-Arg-Trp-Phe-Piperidide)
inhibition [1]: inactive

CC(C)C(=O)N[C@@H](CCCNC(=N)N)C(=O)N[C@@H](Cc1c[nH]c2ccccc12)C(=O)N[C@@H](Cc1ccccc1)C(=O)NCc1ccccc1 (Isobutyryl-Arg-Trp-Phe-NHBn)
inhibition [1]: inactive

CC(C)C(=O)N[C@@H](CCCNC(=N)N)C(=O)N[C@@H](Cc1c[nH]c2ccccc12)C(=O)N[C@@H](Cc1ccccc1)C(=O)NC(C)(C)C (Isobutyryl-Arg-Trp-Phe-NHtBu)
inhibition [1]: inactive

N=C(N)NCCC[C@H](NC(=O)Cc1ccccc1)C(=O)N[C@@H](Cc1c[nH]c2ccccc12)C(=O)N[C@@H](Cc1ccccc1)C(=O)NCc1ccccc1 (PhAc-Arg-Trp-Phe-NHBn)
inhibition [1]: inactive

CC(C)(C)NC(=O)[C@H](Cc1ccccc1)NC(=O)[C@H](Cc1c[nH]c2ccccc12)NC(=O)[C@H](CCCNC(=N)N)NC(=O)Cc1ccccc1 (PhAc-Arg-Trp-Phe-NHtBu)
inhibition [1]: inactive

CC(C)(C)C(=O)N[C@@H](CCCNC(=N)N)C(=O)N[C@@H](Cc1c[nH]c2ccccc12)C(=O)N[C@@H](Cc1ccccc1)C(=O)NCc1ccccc1 (Piv-Arg-Trp-Phe-NHBn)
inhibition [1]: inactive

CC(C)(C)NC(=O)[C@H](Cc1ccccc1)NC(=O)[C@H](Cc1c[nH]c2ccccc12)NC(=O)[C@H](CCCNC(=N)N)NC(=O)C(C)(C)C (Piv-Arg-Trp-Phe-NHtBu)
inhibition [1]: inactive

CC[C@H](C)[C@@H]1NC(=O)[C@H](C)NC(=O)[C@H](C(C)C)NC(=O)[C@H](Cc2ccc(O)cc2)NC(=O)[C@H](Cc2ccc(O)cc2)NC(=O)[C@H](Cc2ccccc2)NC1=O (cyclo(AIFYYV))
Activity [1]: Dose-dependent effect | IC50 [1]: 209 µM

H-CDLRWF-OH
inhibition [3]: 76% | inhibition [4]: 37% | inhibition [5]: 6% | inhibition [6]: 45% | inhibition [7]: 4% | inhibition [8]: 86%

H-CHLRWL-OH
inhibition [3]: 58% | inhibition [4]: 41% | inhibition [5]: 10% | inhibition [6]: 34% | inhibition [7]: 7% | inhibition [8]: 75%

H-CIFYYV-OH
inhibition [9]: 42% | inhibition [10]: 51% | inhibition [11]: 24% | inhibition [12]: 66% | inhibition [13]: 34% | inhibition [14]: 67%

H-CIWWYM-OH
inhibition [9]: 49% | inhibition [10]: 12% | inhibition [11]: 29% | inhibition [12]: 70% | inhibition [13]: 8% | inhibition [14]: 41%

H-CKAVLF-OH
inhibition [3]: 51% | inhibition [4]: 38% | inhibition [5]: 7% | inhibition [6]: 30% | inhibition [7]: 5% | inhibition [8]: 71%

H-CLFFNY-OH
inhibition [3]: 47% | inhibition [4]: 45% | inhibition [5]: 18% | inhibition [6]: 28% | inhibition [7]: 12% | inhibition [8]: 69%

H-CLWWYM-OH
inhibition [9]: 41% | inhibition [10]: 18% | inhibition [11]: 24% | inhibition [12]: 65% | inhibition [13]: 12% | inhibition [14]: 45%

H-CMFYYI-OH
inhibition [9]: 37% | inhibition [10]: 18% | inhibition [11]: 22% | inhibition [12]: 63% | inhibition [13]: 12% | inhibition [14]: 45%

H-CRLLDF-OH
inhibition [3]: 49% | inhibition [4]: 38% | inhibition [5]: 7% | inhibition [6]: 29% | inhibition [7]: 5% | inhibition [8]: 70%
